Results collected from several papers.
Protocols differ between the studies behind these lines.
GLP2R: Glucagon-like peptide 2 receptor (GLP2R, Homo sapiens, UniProt O95838)
Melanocortin receptor 4: Melanocortin receptor 4 (Mus musculus, UniProt P56450)
Tspo: Translocator protein (Tspo, Rattus norvegicus, UniProt P16257)

Compound | target | assay | conditions | endpoint | result
CC[C@H](C)[C@H](NC(=O)[C@H](CO)NC(=O)[C@H](Cc1ccc(O)cc1)NC(=O)[C@H](CC(=O)O)NC(=O)[C@H](CO)NC(=O)[C@@H](NC(=O)[C@H](Cc1ccccc1)NC(=O)[C@@H](NC(=O)CNC(=O)[C@H](CCC(=O)O)NC(=O)[C@H](C)NC(=O)[C@@H](N)Cc1ccc(O)cc1)[C@@H](C)O)[C@@H](C)CC)C(=O)N[C@@H](C)C(=O)N[C@@H](CCSC)C(=O)N[C@@H](CC(=O)O)C(=O)N[C@@H](CCCCN)C(=O)N[C@H](C(=O)N[C@@H](Cc1c[nH]cn1)C(=O)N[C@@H](CCC(N)=O)C(=O)N[C@@H](CCC(N)=O)C(=O)N[C@@H](CC(=O)O)C(=O)N[C@@H](Cc1ccccc1)C(=O)N[C@H](C(=O)N[C@@H](CC(N)=O)C(=O)N[C@@H](Cc1c[nH]c2ccccc12)C(=O)N[C@@H](CC(C)C)C(=O)N[C@@H](CC(C)C)C(=O)N[C@@H](C)C(=O)N[C@@H](CCC(N)=O)C(=O)N[C@@H](CCCCN)C(=O)NCC(=O)N[C@@H](CCCCN)C(=O)N[C@@H](CCCCN)C(=O)N[C@@H](CC(N)=O)C(=O)N[C@@H](CC(=O)O)C(=O)N[C@@H](Cc1c[nH]c2ccccc12)C(=O)N[C@@H](CCCCN)C(=O)N[C@@H](Cc1c[nH]cn1)C(=O)N[C@@H](CC(N)=O)C(=O)N[C@H](C(=O)N[C@H](C(=O)N[C@@H](CCC(N)=O)C(=O)O)[C@@H](C)O)[C@@H](C)CC)C(C)C)[C@@H](C)CC | GLP2R | reporter gene, agonist, luciferase |  | EC50 | > 1 µM
N=C(N)NCCC[C@H](NC(=O)[C@@H](N)CC(=O)O)C(=O)N[C@@H](Cc1ccccc1)C(=O)O | Melanocortin receptor 4 | reporter gene, agonist |  | EC50 | > 100 µM
CC[C@H](C)[C@H](NC(=O)[C@H](Cc1ccccc1)NC(=O)[C@H](CCC(=O)O)NC(=O)[C@H](CCCCN)NC(=O)[C@H](C)NC(=O)[C@H](C)NC(=O)[C@H](CCC(N)=O)NC(=O)CNC(=O)[C@H](CCC(=O)O)NC(=O)[C@H](CC(C)C)NC(=O)[C@H](Cc1ccc(O)cc1)NC(=O)[C@H](CO)NC(=O)[C@H](CO)NC(=O)[C@@H](NC(=O)[C@H](CC(=O)O)NC(=O)[C@H](CO)NC(=O)[C@@H](NC(=O)[C@H](Cc1ccccc1)NC(=O)[C@@H](NC(=O)CNC(=O)[C@H](CCC(=O)O)NC(=O)[C@H](C)NC(=O)[C@@H](N)Cc1c[nH]cn1)[C@@H](C)O)[C@@H](C)O)C(C)C)C(=O)N[C@@H](C)C(=O)N[C@@H](Cc1c[nH]c2ccccc12)C(=O)N[C@@H](CC(C)C)C(=O)N[C@H](C(=O)N[C@@H](CCCCN)C(=O)NCC(=O)N[C@@H](CCCN=C(N)N)C(=O)NCC(=O)O)C(C)C | GLP2R | reporter gene, agonist, luciferase |  | EC50 | > 1 µM
Cc1cc2nc3c(=O)[nH]c(=O)nc-3n(C[C@H](O)[C@H](O)[C@H](O)COP(=O)(O)OP(=O)(O)OC[C@H]3O[C@@H](n4cnc5c(N)ncnc54)[C@H](O)[C@@H]3O)c2cc1C | Dihydrolipoyl dehydrogenase, mitochondrial (DLD, Homo sapiens, UniProt P09622) | binding | lysate | Kd | 641 nM
CCOC(=O)[C@@]12C[C@@H]1[C@@H](n1ccc3c(NC)nc(I)nc31)[C@H](O)[C@@H]2O | Tspo | ligand displacement, radioligand |  | Ki | > 10 µM
CC/C=C\C/C=C\C/C=C\C/C=C\C/C=C\CCCC(=O)O | Peroxisome proliferator-activated receptor delta (PPARD, Homo sapiens, UniProt Q03181) | reporter gene, agonist, luciferase |  | EC50 | 90.5 µM
CSCC[C@H](NC(=O)[C@@H](NC(=O)[C@@H](N)Cc1ccc(O)cc1)C(C)C)C(=O)NCC(=O)N[C@@H](Cc1c[nH]cn1)C(=O)N[C@@H](Cc1ccccc1)C(=O)O | Melanocortin receptor 4 | reporter gene, agonist |  | EC50 | > 100 µM
CNc1nc(C#Cc2ccc(Cl)s2)nc2c1ncn2[C@H]1[C@H](O)[C@H](O)[C@]2(C(=O)O)C[C@H]12 | Tspo | ligand displacement, radioligand |  | Ki | > 10 µM
N=C(N)NCCC[C@H](NC(=O)[C@H](CC(=O)O)NC(=O)[C@H](Cc1c[nH]c2ccccc12)NC(=O)[C@@H](N)CCCNC(=N)N)C(=O)N[C@@H](Cc1ccccc1)C(=O)NCC(=O)O | Melanocortin receptor 4 | reporter gene, agonist |  | EC50 | > 100 µM
Cc1nc2ccc(NC(=O)CCNC(=O)CCCc3ccc(CC(C(=O)O)C(=O)O)cc3)cc2s1 | L-lactate dehydrogenase A chain (LDHA, Homo sapiens, UniProt P00338) | binding, SPR |  | Kd | 58 nM
CNC(=O)[C@@]12C[C@@H]1[C@@H](n1cnc3c(NCc4cccc(Cl)c4)nc(Cl)nc31)[C@H](O)[C@@H]2O | Tspo | ligand displacement, radioligand |  | Ki | > 10 µM
O=C(OC[C@H]1O[C@@H](OC(=O)c2cc(O)c(O)c(OC(=O)c3cc(O)c(O)c(O)c3)c2)[C@H](OC(=O)c2cc(O)c(O)c(OC(=O)c3cc(O)c(O)c(O)c3)c2)[C@@H](OC(=O)c2cc(O)c(O)c(OC(=O)c3cc(O)c(O)c(O)c3)c2)[C@@H]1OC(=O)c1cc(O)c(O)c(OC(=O)c2cc(O)c(O)c(O)c2)c1)c1cc(O)c(O)c(OC(=O)c2cc(O)c(O)c(O)c2)c1 | Replicase polyprotein 1ab, main protease (rep, Severe acute respiratory syndrome coronavirus 2, UniProt P0DTD1) | binding, SPR |  | Kd | 1100 nM
N=C(N)NCCC[C@H](NC(=O)[C@H](CC(=O)O)NC(=O)[C@H](Cc1c[nH]c2ccccc12)NC(=O)[C@H](CCCNC(=N)N)NC(=O)[C@@H](N)Cc1ccccc1)C(=O)N[C@@H](Cc1ccccc1)C(=O)NCC(=O)O | Melanocortin receptor 4 | reporter gene, agonist |  | EC50 | 47.4 µM
CNc1nc(C#Cc2ccc(Cl)s2)nc2c1ncn2[C@H]1[C@H](O)[C@H](O)[C@]2(C(=O)OCCc3ccccc3)C[C@H]12 | Tspo | ligand displacement, radioligand |  | Ki | > 10 µM
Cc1cnc(-c2ccc(-c3ccc(NC(=O)Nc4c(F)cc(F)cc4F)cc3F)c3c2C(=O)NC3)[nH]1 | High affinity nerve growth factor receptor (NTRK1, Homo sapiens, UniProt P04629) | binding, competition with immobilised ligand |  | Kd | 1 nM
